From ChEMBL document CHEMBL4732088, “Identification and optimization of piperlongumine analogues as potential antioxidant and anti-inflammatory agents via activation of Nrf2” (Eur J Med Chem, 2021)
Active and inactive are the calls of the source. No cut-off for these calls is given here.

Legend:
PC-12 [1] = assay: Neuroprotective activity against H2O2-induced cell damage in rat PC12 cells assessed as cell viability at 20 uM after 24 hrs by MTT assay (reference value: 46 +/- 4.12 %); format: functional; details: read-out: Activity
PC-12 [2] = assay: Neuroprotective activity against 6-OHDA-induced cell damage in rat PC12 cells assessed as cell viability at 20 uM after 24 hrs by MTT assay (reference value: 45.23 +/- 4.37 %); format: functional; details: for viability at 20 µM: read-out: Activity
PC-12 [3] = assay: Neuroprotective activity against H2O2-induced cell damage in rat PC12 cells at 20 uM after 24 hrs by MTT assay; format: functional, cell-based
PC-12 [4] = assay: Neuroprotective activity against 6-OHDA-induced cell damage in rat PC12 cells at 20 uM after 24 hrs by MTT assay; format: functional, cell-based
PC-12 [5] = assay: Cytotoxicity against rat PC12 cells at 50 uM by MTT assay; format: cell-based; details: pc-12, 50 µM
How it was run: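 Rat PC12 cells exposed to compounds at 50 μM; viability by MTT assay.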

PC-12 [6] = assay: Upregulation of Nrf2 expression in rat PC12 cells at 20 uM after 24 hrs by Western blot analysis; format: functional, cell-based
How it was run: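 Rat PC12 cells exposed to compound for 24 h. Nrf2 protein detected by western blot. Mean ± SD, n = 3.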

SMILES | viability at 20 µM (PC-12 [1]) [%] | viability at 20 µM (PC-12 [2]) [%] | further results
CC(C)(C)C(=O)N1CCN(C(=O)/C=C/c2ccc(Cl)cc2)C1=O | 72 | 71.1 | –
CC(C)(C)C(=O)N1CCN(C(=O)/C=C/c2ccccc2Cl)C1=O | 70 | 69 | –
O=C(/C=C/c1ccc(F)cc1)N1CCN(C(=O)N2CCCCC2)C1=O | 72.8 | 72.1 | –
CC(C)(C)C(=O)N1CCN(C(=O)/C=C/c2ccccc2)C1=O | 61.5 | 60.1 | –
CC(=O)N/C(=C\c1ccccc1)C(=O)N1CCN(C(=O)C(C)(C)C)C1=O | 72.7 | 71.2 | –
O=C(/C=C/c1ccccc1)N1CCCCC1=O | – | – | Activity (PC-12 [2]): Active; Activity (PC-12 [3]): Active; Activity (PC-12 [4]): Active
O=C(CCc1ccc(F)cc1)N1CCNC1=O | 53.6 | 56.3 | –
CC(C)(C)C(=O)N1CCN(C(=O)/C=C/c2ccc(C#N)cc2)C1=O | 71.4 | 71.1 | –
CC(C)(C)C(=O)N1CCN(C(=O)/C=C/c2cccc3ccccc23)C1=O | 72.3 | 71.8 | –
CC(C)(C)C(=O)N1CCN(C(=O)/C=C/c2ccncc2)C1=O | 71.1 | 69.6 | –
O=C(/C=C/c1ccccc1)N1CCNC1=O | – | – | Activity (PC-12 [2]): Active; Activity (PC-12 [3]): Active; Activity (PC-12 [4]): Active
CN(C)C(=O)N1CCN(C(=O)/C=C/c2ccc(F)cc2)C1=O | 73.8 | 71.3 | –
COc1cc(/C=C/C(=O)N2CCC=CC2=O)cc(OC)c1OC [PIPLARTINE] | – | – | Activity (PC-12 [5]): Toxic
CC(C)(C)C(=O)N1CCN(C(=O)/C=C/c2c(F)cccc2Cl)C1=O | – | 71.1 | –
CC(C)(C)C(=O)N1CCN(C(=O)/C=C/c2ccccc2F)C1=O | 72.4 | 72.3 | –
C=C(C)C(=O)N1CCN(C(=O)/C=C/c2ccc(F)cc2)C1=O | 38 | 30.2 | Activity (PC-12 [5]): Toxic
CCC(=O)N1CCN(C(=O)/C=C/c2ccc(F)cc2)C1=O | 71.6 | 70.2 | –
O=C(/C=C/c1ccc(F)cc1)N1CCN(C(=O)c2cccs2)C1=O | 62.2 | 60.8 | –
O=C(/C=C/c1ccc(F)cc1)N1CCNC1=O | 68.6 | 69.1 | Activity (PC-12 [6]): Active

SMILES | viability at 20 µM (PC-12 [1]) [%] | viability at 20 µM (PC-12 [2]) [%] | further results
O=C(/C=C/c1cccs1)N1CCNC1=O | 65.2 | 64.2 | –
CC(C)(C)C(=O)N1CCN(C(=O)/C=C/c2ccc(C(F)(F)F)cc2)C1=O | 72.5 | 71.1 | –
O=C(/C=C/c1ccc(F)cc1)N1CCN(C(=O)c2ccccc2)C1=O | 63.3 | 60.3 | –
O=C(/C=C/c1ccc(C(F)(F)F)cc1)N1CCNC1=O | 67.7 | 65.3 | –
C=CC(=O)N1CCN(C(=O)/C=C/c2ccc(F)cc2)C1=O | 44 | 43.8 | Activity (PC-12 [5]): Toxic
N#Cc1ccc(C(=O)N2CCN(C(=O)/C=C/c3ccc(F)cc3)C2=O)cc1 | 55.1 | 52.3 | Activity (PC-12 [5]): Toxic
CCCC(=O)N1CCN(C(=O)/C=C/c2ccc(F)cc2)C1=O | 70.2 | 69.3 | –
CC(C)(C)C(=O)N1CCN(C(=O)/C=C/c2cccc(F)c2)C1=O | 71 | 69.3 | –
O=C(/C=C/c1ccc(F)cc1)N1CCN(C(=O)CCCl)C1=O | 43.2 | 37.1 | Activity (PC-12 [5]): Toxic
CC(C)(C)C(=O)N1CCN(C(=O)/C=C/c2cccs2)C1=O | 69.2 | 68.2 | –
CC(C)(C)C(=O)N1CCN(C(=O)/C=C/c2ccc3c(c2)OCO3)C1=O | 63.3 | 62.3 | –
O=C(/C=C/c1ccco1)N1CCNC1=O | 64.1 | 60 | –
CC(C)(C)C(=O)N1CCN(C(=O)/C=C/c2ccc(F)cc2)C1=O | 73.6 | 72.2 | –
O=C(/C=C/c1ccccc1)N1CCCNC1=O | – | – | Activity (PC-12 [2]): Active; Activity (PC-12 [3]): Active; Activity (PC-12 [4]): Active
CCN(C)C(=O)N1CCN(C(=O)CCc2ccc(F)cc2)C1=O | 59.5 | 62.5 | –
CC(C)(C)C(=O)N1CCN(C(=O)/C=C/c2cccc(Cl)c2)C1=O | 69.2 | 68.3 | –
CC(C)(C)C(=O)N1CCN(C(=O)/C=C/c2ccco2)C1=O | 69.7 | 68.3 | –
CC(=O)N1CCN(C(=O)/C=C/c2ccc(F)cc2)C1=O | 70.4 | 72.3 | –
